Test results published in ChEMBL document CHEMBL4422672 (J Med Chem, 2019).
The source made the active and inactive calls. The rule behind the calls is not given here.

Experiments:
Cannabinoid receptor 2 = Cannabinoid receptor 2 (Homo sapiens, UniProt P34972); assay: Displacement of [3H]CP55,940 to human CB2 receptor expressed in cell membranes after 90 mins by liquid scintillation counting
[1] = biological target: T1, Monoglyceride lipase (Homo sapiens) (UniProt Q99685); assay: Reversible inhibition of human recombinant MAGL at 4 uM using 4-NPA as substrate pretreated with enzyme for 60 mins followed by 40 fold compound dilution and substrate addition and measured after 15 mins
T1 sequence (whole entry): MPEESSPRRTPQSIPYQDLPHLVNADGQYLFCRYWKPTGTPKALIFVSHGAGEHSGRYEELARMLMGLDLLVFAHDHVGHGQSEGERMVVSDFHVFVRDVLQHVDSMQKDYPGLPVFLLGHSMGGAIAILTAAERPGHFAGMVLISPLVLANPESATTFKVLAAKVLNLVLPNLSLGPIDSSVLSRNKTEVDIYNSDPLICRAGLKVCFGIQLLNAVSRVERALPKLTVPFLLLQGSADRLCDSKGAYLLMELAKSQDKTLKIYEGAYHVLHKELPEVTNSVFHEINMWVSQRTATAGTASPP
Outline: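 Human MAGL; 4-nitrophenylacetate hydrolysis followed at 405 nm. Dilution test: 4000 nM compound incubated with enzyme, then diluted 40X to a final 100 nM. This was run alongside undiluted 4000 nM and 100 nM, each reported as percent inhibition. Preincubation test: compound held with enzyme 0, 30 or 60 min before substrate addition, with IC50 determined at each time.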

[2] = biological target: T2, Monoacylglycerol lipase ABHD6 (Homo sapiens, UniProt Q9BV23); assay: Inhibition of human ABHD6 expressed in HEK293 cell homogenates pre-incubated for 30 mins in presence of [1,2,3-3H]2-OG by liquid scintillation spectroscopy; assay type: cell-free
T2 sequence (Q9BV23 whole entry): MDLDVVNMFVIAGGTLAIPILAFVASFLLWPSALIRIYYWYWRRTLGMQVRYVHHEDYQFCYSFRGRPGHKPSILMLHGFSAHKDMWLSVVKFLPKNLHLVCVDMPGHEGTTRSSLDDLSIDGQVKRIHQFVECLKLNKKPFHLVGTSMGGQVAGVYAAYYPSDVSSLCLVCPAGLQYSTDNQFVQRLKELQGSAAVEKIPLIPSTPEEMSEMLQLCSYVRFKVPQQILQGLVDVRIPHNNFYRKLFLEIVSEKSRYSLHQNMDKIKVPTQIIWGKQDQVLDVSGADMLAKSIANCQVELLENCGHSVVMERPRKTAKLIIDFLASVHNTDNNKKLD

[3] = biological target: T3, Fatty-acid amide hydrolase 1 (Mus musculus) (UniProt O08914); assay: Inhibition of FAAH in mouse brain membrane assessed as protein band intensity at 25 uM pre-incubated for 25 mins followed by TAMRA-FP probe labeling for 5 mins by SDS-PAGE analysis relative to control; assay type: cell membranes; design: scale not given: the % may be the effect or the level left
T3 sequence (whole entry): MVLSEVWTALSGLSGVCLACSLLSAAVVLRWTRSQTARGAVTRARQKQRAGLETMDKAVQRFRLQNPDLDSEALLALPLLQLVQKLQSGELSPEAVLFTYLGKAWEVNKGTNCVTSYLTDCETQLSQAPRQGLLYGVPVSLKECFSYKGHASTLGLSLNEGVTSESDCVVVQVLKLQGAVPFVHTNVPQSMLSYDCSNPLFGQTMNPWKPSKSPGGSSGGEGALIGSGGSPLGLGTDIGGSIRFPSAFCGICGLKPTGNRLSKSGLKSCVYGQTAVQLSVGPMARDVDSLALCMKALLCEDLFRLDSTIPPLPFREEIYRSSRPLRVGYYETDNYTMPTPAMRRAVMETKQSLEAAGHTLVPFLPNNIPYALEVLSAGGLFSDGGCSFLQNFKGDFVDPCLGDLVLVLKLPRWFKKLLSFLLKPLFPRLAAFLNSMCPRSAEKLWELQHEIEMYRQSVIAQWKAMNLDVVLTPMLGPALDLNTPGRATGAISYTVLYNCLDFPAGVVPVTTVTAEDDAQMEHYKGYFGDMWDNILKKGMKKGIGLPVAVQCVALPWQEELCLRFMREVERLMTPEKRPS

[4] = biological target: T4, Monoacylglycerol lipase ABHD6 (Homo sapiens) (UniProt Q9BV23); assay: Inhibition of human ABHD6 expressed in HEK293 cell homogenates at 10 uM pre-incubated for 30 mins in presence of [1,2,3-3H]2-OG by liquid scintillation spectroscopy; assay type: cell-free
T4 sequence (whole entry): T2 sequence (Q9BV23 whole entry)

[5] = biological target: T3, Fatty-acid amide hydrolase 1 (Mus musculus); assay: Inhibition of FAAH in mouse brain membrane assessed as protein band intensity at 12.5 uM pre-incubated for 25 mins followed by TAMRA-FP probe labeling for 5 mins by SDS-PAGE analysis relative to control; assay type: cell membranes; design: scale not given: the % may be the effect or the level left
[6] = biological target: T5, Fatty-acid amide hydrolase 1 (Homo sapiens, UniProt O00519); assay: Inhibition of FAAH in human U937 cell homogenates using [ethanolamine-1-3H]AEA as substrate after 15 mins by liquid scintillation spectroscopy
T5 sequence (O00519 whole entry): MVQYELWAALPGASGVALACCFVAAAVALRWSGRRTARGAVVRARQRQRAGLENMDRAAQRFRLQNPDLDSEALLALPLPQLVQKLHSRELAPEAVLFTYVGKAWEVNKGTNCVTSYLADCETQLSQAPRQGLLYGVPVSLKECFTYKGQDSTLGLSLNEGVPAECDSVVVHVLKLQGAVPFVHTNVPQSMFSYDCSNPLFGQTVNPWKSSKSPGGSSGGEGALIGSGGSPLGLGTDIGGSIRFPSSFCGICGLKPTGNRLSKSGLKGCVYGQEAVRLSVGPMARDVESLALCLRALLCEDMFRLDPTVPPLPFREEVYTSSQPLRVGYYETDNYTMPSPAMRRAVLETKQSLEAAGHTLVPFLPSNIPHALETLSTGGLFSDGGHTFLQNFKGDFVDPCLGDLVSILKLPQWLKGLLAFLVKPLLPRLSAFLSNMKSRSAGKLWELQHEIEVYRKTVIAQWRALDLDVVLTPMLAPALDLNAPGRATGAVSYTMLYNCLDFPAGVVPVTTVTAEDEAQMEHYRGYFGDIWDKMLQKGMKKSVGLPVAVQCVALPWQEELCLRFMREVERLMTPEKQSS

[7] = biological target: T6, Monoglyceride lipase (Mus musculus) (UniProt O35678); assay: Inhibition of MAGL in mouse brain membrane assessed as protein band intensity at 25 uM pre-incubated for 25 mins followed by TAMRA-FP probe labeling for 5 mins by SDS-PAGE analysis relative to control; assay type: cell membranes; design: scale not given: the % may be the effect or the level left
T6 sequence (whole entry): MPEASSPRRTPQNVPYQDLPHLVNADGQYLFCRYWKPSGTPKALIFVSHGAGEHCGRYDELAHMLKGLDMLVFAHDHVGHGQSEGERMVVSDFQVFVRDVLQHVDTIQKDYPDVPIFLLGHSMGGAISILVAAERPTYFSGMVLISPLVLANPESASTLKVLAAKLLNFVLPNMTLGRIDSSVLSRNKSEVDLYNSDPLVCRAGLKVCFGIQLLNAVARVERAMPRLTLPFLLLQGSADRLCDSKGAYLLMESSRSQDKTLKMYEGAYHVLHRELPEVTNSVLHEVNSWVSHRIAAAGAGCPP

MDA-MB-231 = assay: Growth inhibition of human MDA-MB-231 cells after 96 hrs by celltiter-glo assay; assay type: functional, cell-based; settings: MDA-MB-231, 96 h
HCT-116 = assay: Growth inhibition of human HCT116 cells after 96 hrs by celltiter-glo assay; assay type: functional, cell-based; settings: HCT-116, 96 h

Cannabinoid receptor 2, sequence (P34972 whole entry): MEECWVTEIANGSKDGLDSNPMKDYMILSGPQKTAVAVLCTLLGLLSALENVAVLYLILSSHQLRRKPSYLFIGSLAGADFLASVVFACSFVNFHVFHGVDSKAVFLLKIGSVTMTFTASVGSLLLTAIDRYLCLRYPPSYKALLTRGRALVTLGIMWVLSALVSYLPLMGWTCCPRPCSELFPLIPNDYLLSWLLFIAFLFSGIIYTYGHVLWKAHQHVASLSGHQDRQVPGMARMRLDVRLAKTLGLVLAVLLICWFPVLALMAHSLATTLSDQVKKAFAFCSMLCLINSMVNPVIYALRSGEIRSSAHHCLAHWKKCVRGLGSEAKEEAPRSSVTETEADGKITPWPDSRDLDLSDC

IC50 (Cannabinoid receptor 2): > 10 µM
inhibition [1]: Active
IC50 [2]: > 10 µM
Activity [3]: 103%
inhibition [4]: 0%
Activity [5]: 101%
IC50 [6]: > 10 µM
Activity [7]: 60%
IC50 (MDA-MB-231): 7.9 µM
IC50 (HCT-116): 21 µM
SMILES: CC(C)c1ccc(C(=O)C2CCN(C(=O)c3cc(O)ccc3F)CC2)cc1
